Reference: ChEMBL document CHEMBL4145582, “Cytotoxic and Antibacterial Eremophilane Sesquiterpenes from the Marine-Derived Fungus Cochliobolus lunatus SCSIO41401” (J Nat Prod, 2018)
Converted amounts (≈) assume the structure as drawn.

Legend:
Pasteurella multocida = experiment: Antimicrobial activity against Pasteurella multocida subsp. multocida ATCC 43137 after 24 hrs by serial dilution method; format: functional; details: ATCC 43137, 24 h
Outline: (§1)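 Serial broth dilution in 96-well microtiter plates. Compounds and controls are dissolved in DMSO as stock. Bacteria are grown overnight at 37 °C, then diluted to 10^6 cfu/mL. E. coli and S. aureus are grown in Luria–Bertani broth. P. multocida and E. rhusiopathiae are grown in trypticase soy broth with 10% calf serum. Plates are incubated at 37 °C for 24 h and read at 630 nm.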

Escherichia coli = experiment: Antimicrobial activity against Escherichia coli ATCC 25922 after 24 hrs by serial dilution method; format: functional; details: ATCC 25922, 24 h; outline: as §1
SGC-7901 = experiment: Cytotoxicity against human SGC7901 cells after 6 days by MTT assay; format: functional, cell-based; details: SGC-7901, 144 h
Outline: (§2)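 HepG-2 and SGC7901 cells; growth inhibition read by MTT method, with 5-fluorouracil as positive control.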

OS-RC-2 = experiment: Cytotoxicity against human OS-RC2 cells after 72 hrs by CCK8 assay; format: functional, cell-based; details: OS-RC-2, 72 h
Outline: (§3)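 Renal cancer lines ACHN, 786-O and OS-RC-2; cell viability read by CCK-8 assay, with sorafenib as positive control.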

Staphylococcus aureus = experiment: Antimicrobial activity against Staphylococcus aureus subsp. aureus Rosenbach ATCC 25923 after 24 hrs by serial dilution method; format: functional; details: Rosenbach ATCC 25923, 24 h; outline: as §1
HepG2 = experiment: Cytotoxicity against human HepG2 cells after 6 days by MTT assay; format: functional, cell-based; details: HepG2, 144 h; outline: as §2
ACHN = experiment: Cytotoxicity against human ACHN cells after 72 hrs by CCK8 assay; format: functional, cell-based; outline: as §3
786-0 = experiment: Cytotoxicity against human 786-O cells after 72 hrs by CCK8 assay; format: functional, cell-based; details: 786-0, 72 h; outline: as §3
[1] = test system: Erysipelothrix rhusiopathiae; experiment: Antimicrobial activity against Erysipelothrix rhusiopathiae ATCC 19414 after 24 hrs by serial dilution method; format: functional; details: ATCC 19414, 24 h; outline: as §1

MIC (Pasteurella multocida): 13 µg/mL (≈ 20.4 µM)
MIC (Escherichia coli): > 100 µg/mL
MIC (Staphylococcus aureus): 50 µg/mL (≈ 78.3 µM)
MIC [1]: 25 µg/mL (≈ 39.1 µM)
Compound: COC(=O)[C@]12Oc3cc(C)c(-c4ccc(O)c5c4O[C@@]4(C(=O)OC)C(=C(O)C[C@@H](C)[C@H]4O)C5=O)c(O)c3C(=O)C1=C(O)CC[C@H]2O
IC50 (SGC-7901): > 50 µM
IC50 (OS-RC-2): > 50 µM
IC50 (HepG2): > 50 µM
IC50 (ACHN): > 50 µM
IC50 (786-0): 46 µM
